In ChEMBL document CHEMBL1944523, “Benzimidazolones: a new class of selective peroxisome proliferator-activated receptor γ (PPARγ) modulators” (J Med Chem, 2011):
Activity calls are given as the source filed them. The rule behind the calls is not given here.

Tests used:
[1] = molecular target: Cytochrome P450 2D6 (Homo sapiens, UniProt P10635); assay: Inhibition of CYP2D6; type: ADME
[2] = system: Rattus norvegicus; assay: Antidiabetic activity in obese insulin resistant Zucker fa/fa rat assessed as decrease in triglyceride level in plasma at 0.1 to 100 mg/kg qd for 7 days; type: functional, organism-based
In short: (§1)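 Obese insulin-resistant Zucker fa/fa rats (n = 8) dosed daily for 7 days with vehicle or compound. Tail-nick blood taken 1 day before dosing and 1 day after the seventh dose; plasma insulin by rat insulin RIA, free fatty acids and triglyceride by enzymatic kits per manufacturer instructions.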

[3] = system: COS-1; assay: Binding affinity to human PPARgamma LBD Y473A mutant expressed in COS1 cells co-expressing GAL4 by scintillation proximity assay; type: cell-based
[4] = system: Mus musculus; assay: Antidiabetic activity in db/db C57BLKS/J-m +/+ Leprdb mouse assessed as reduction of glucose level at 10 mg/kg, po qd for 10 days measured on 11 relative to control; type: functional; parameters: scale not given: the % may be the effect or the level left
In short: (§2)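 Male db/db (C57BLKS/J-m +/+Leprdb) mice, 12−13 weeks old, seven per group, chow and water freely available; once-daily oral gavage in 0.25% methylcellulose vehicle for 11 days. Tail blood drawn just before next dose on days 0, 4, 7 and 11 for plasma glucose. Value is percent correction versus vehicle control; mean of n = 7; rosiglitazone 10 mpk positive control.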

[5] = system: Mus musculus; assay: Antidiabetic activity in db/db C57BLKS/J-m +/+ Leprdb mouse assessed as reduction of glucose level at 20 mg/kg, po qd for 10 days measured on 11 relative to control; type: functional; parameters: scale not given: the % may be the effect or the level left; in short: as §2
[6] = Inhibition of serine/threonine-protein kinase
[7] = system: Rattus norvegicus; assay: Antidiabetic activity in obese insulin resistant Zucker fa/fa rat assessed as decrease in insulin level in plasma administered qd for 7 days
[8] = molecular target: T1, Nuclear receptor subfamily 1 group I member 2 (Homo sapiens, UniProt O75469); assay: Induction of PXR up to 10 uM
T1 sequence (O75469 whole entry): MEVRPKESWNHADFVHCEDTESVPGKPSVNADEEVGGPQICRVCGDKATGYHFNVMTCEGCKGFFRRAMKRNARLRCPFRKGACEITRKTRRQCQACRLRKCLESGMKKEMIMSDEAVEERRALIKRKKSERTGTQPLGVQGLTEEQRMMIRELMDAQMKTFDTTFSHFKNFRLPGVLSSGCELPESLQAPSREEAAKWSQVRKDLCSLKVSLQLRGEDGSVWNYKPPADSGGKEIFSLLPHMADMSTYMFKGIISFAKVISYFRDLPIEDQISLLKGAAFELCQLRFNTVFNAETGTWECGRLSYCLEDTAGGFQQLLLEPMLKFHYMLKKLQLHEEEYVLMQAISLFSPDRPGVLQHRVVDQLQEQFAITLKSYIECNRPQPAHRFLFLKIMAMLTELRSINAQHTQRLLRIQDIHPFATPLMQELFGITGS

[9] = system: Mus musculus; assay: Toxicity in db/db C57BLKS/J-m +/+ Leprdb mouse assessed as increase in water content of epididymal fat pad at 10 to 30 mg/kg, po qd for 10 days measured on day 11 by vaccum drying method; type: organism-based; parameters: dose 10-30 mg/kg, route oral; conditions: in vivo, 240 h
In short: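 Male db/db mice, seven per group, gavaged daily in 0.25% methylcellulose; after day 11 dosing epididymal fat pads excised, weighed, vacuum centrifugal-dried over 24 h, reweighed to give water content; mean of seven determinations.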

[10] = system: Mus musculus; assay: Antidiabetic activity in db/db C57BLKS/J-m +/+ Leprdb mouse assessed as reduction of glucose level at 25 mg/kg, po qd for 10 days measured on 11 relative to control; type: functional; parameters: scale not given: the % may be the effect or the level left; in short: as §2
[11] = system: Mus musculus; assay: Antidiabetic activity in db/db C57BLKS/J-m +/+ Leprdb mouse assessed as reduction of glucose level at 3 mg/kg, po qd for 10 days measured on 11 relative to control; type: functional; parameters: scale not given: the % may be the effect or the level left; in short: as §2
[12] = system: Rattus norvegicus; assay: Toxicity in obese insulin resistant Zucker fa/fa rat assessed as increase in heart weight at >= 10 mg/kg; type: organism-based; parameters: dose 10 mg/kg; conditions: in vivo
[13] = system: Rattus norvegicus; assay: Antidiabetic activity in obese insulin resistant Zucker fa/fa rat assessed as decrease in insulin level in plasma at 0.1 to 100 mg/kg qd for 7 days; type: functional, organism-based; in short: as §1
[14] = system: Rattus norvegicus; assay: Toxicity in obese insulin resistant Zucker fa/fa rat assessed as increase in plasma volume at >= 10 mg/kg; conditions: in vivo, 100 mg/kg
[15] = system: Rattus norvegicus; assay: Antidiabetic activity in obese insulin resistant Zucker fa/fa rat assessed as decrease in free fatty acids level in plasma at 0.1 to 100 mg/kg qd for 7 days; type: functional, organism-based; in short: as §1
[16] = Half life in rat at 0.5 mg/kg, iv and 2 mg/kg, po by LC-MS/MS analysis; type: ADME, organism-based; conditions: in vivo
In short: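 Rat pharmacokinetics: 2 mpk oral in 5% methylcellulose, 0.5 mpk iv in ethanol/PEG400/water (1/4/5). Blood sampled at set intervals; plasma acidified with 0.5 M formate buffer pH 3.0, acetonitrile-precipitated, quantified by LC−MS−MS against spiked control-plasma calibration curves.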

[17] = Drug uptake in db/db C57BLKS/J-m +/+ Leprdb mouse at 10 mg/kg, po qd for 10 days measured in day 11 by LC-MS/MS analysis; type: ADME, organism-based; parameters: dose 10 mg/kg, route oral; conditions: in vivo
In short: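 Male db/db (C57BLKS/J-m +/+Leprdb) mice aged 12−13 weeks, seven per group, gavaged once daily with compound in 0.25% methylcellulose vehicle. Total compound exposure measured at study end: plasma acidified with 0.5 M formate buffer pH 3.0, protein precipitated with acetonitrile, quantified by LC−MS−MS against calibration curves in control plasma.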

[18] = molecular target: T2, Cytochrome P450 2C8 (Homo sapiens, UniProt P10632); assay: Inhibition of CYP2C8; type: ADME
T2 sequence (P10632 whole entry): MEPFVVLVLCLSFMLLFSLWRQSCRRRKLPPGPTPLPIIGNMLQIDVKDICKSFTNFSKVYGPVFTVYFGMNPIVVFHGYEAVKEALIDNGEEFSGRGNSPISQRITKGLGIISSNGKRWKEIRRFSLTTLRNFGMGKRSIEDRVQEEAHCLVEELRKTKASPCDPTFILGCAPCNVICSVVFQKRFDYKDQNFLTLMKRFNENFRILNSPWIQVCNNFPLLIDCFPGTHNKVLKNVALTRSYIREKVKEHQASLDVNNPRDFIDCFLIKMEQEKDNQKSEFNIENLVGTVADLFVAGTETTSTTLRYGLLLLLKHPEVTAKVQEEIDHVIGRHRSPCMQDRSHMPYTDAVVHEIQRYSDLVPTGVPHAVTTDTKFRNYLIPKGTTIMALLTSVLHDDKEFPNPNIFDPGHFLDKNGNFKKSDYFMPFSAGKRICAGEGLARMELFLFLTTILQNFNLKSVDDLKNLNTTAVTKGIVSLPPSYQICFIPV

Cytochrome P450 2D6, sequence (P10635 whole entry): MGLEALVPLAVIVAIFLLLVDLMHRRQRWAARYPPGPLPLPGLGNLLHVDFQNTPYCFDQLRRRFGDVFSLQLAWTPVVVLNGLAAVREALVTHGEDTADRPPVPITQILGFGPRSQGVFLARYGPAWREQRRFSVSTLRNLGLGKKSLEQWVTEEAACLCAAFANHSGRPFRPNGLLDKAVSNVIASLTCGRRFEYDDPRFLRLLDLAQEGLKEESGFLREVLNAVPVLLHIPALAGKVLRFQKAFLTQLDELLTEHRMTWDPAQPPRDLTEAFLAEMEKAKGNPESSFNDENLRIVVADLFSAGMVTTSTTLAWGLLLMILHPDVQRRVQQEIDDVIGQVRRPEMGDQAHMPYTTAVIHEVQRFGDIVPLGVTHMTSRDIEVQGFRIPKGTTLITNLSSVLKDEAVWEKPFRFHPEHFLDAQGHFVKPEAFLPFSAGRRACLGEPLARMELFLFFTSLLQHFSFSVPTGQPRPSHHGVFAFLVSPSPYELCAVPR

COc1ccc2c(-n3c(=O)n(Cc4cccc([C@@]5(C)OC(=O)NC5=O)c4)c4ccccc43)noc2c1
IC50 [1]: 91 µM
Activity [2]: Active
Activity [3]: Active
Activity [4]: 74%
Activity [5]: 77%
INH [6]: 0.951 µM
ED50 [7]: 281 µM·h
Activity [8]: Not Active
Activity [9]: Non-toxic
Activity [10]: 84%
Activity [11]: 49%
Activity [12]: Non-toxic
Activity [13]: Active
Activity [14]: Toxic
Activity [15]: Active
half-life [16]: 4.2 h
AUC at 240 h [17]: 159 µM·h
IC50 [18]: 10 µM
